Assay results reported in article PMC5447658 (Translational Oncology, 2017).

Columns and labels:
[1] = tested on: HER2; conditions: cited from earlier work
[2] = target: HER2 (SKBR3 cells) (Homo sapiens, UniProt P04626); assay: In vitro receptor competitive binding assay; conditions: TP1623 0-500 nmol/L, 30 minutes at 4°C, then tracer 2 h at 4°C
In short: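 SKBR3 cells at 2–4 × 10^4/well were seeded the day before. Unlabelled test compound was added at 0, 1, 5, 25, 50 and 500 nmol/L final, in triplicate, for 30 min at 4°C. 99mTc tracer (462 KBq/0.1 μg) followed for 2 h at 4°C. Cells were washed three times in ice-cold PBS, trypsin-digested and gamma-counted. Count was plotted against competitor concentration.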

competitive inhibition of binding of 99mTc-TP1623 to HER2 [2] | Sequence | affinity for HER2 [1]
 | YCFPDEEGACY | high affinity
could competitively inhibit the binding | G (D) AGG-Aba-YCFPDEEGACY-NH2 [TP1623] | 
